# Measured values published in ChEMBL document CHEMBL4052819 (2017).
# Activity calls are given as the source filed them. No cut-off for these calls is given here. Non-standard residues stand in square brackets, D forms with d. Residues, ends and D or L forms follow the SMILES beside them. Cha = N[C@@H](CC1CCCCC1)C(=O)O; Dab = NCC[C@H](N)C(=O)O
# Tests used:
# Escherichia coli [1] = test: Antibacterial activity against Escherichia coli ATCC 25922 in presence of 100% serum after 24 hrs by broth microdilution method; format: functional; conditions: ATCC 25922, 24 h
# Method in brief: (§1)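 Serum stability: compound added to 100% human serum at final 64 μg/mL, held at 37 °C, sampled at 0, 6, 12 and 24 h. […] Residual activity compared with untreated control.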
# Staphylococcus aureus [2] = test: Bactericidal activity against Staphylococcus aureus ATCC 29213 at 16 ug/ml after 4 hrs by time-kill assay relative to control; format: functional
# Method in brief: (§2)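 Time-kill at 8, 16 and 32 μg/mL; survivors counted on tryptic soy agar at 0, 2, 4, 6 and 24 h. Three independent experiments, one replicate each.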
# Klebsiella pneumoniae [3] = test: Bactericidal activity against Klebsiella pneumoniae ATCC 13883; format: functional; conditions: read-out: MBC99.9
# Method in brief: (§3)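 MBC from MIC plates at end point: 50 μL from each well with no visible growth plated on tryptic soy agar and counted. MBC taken as lowest concentration giving ≥99.9% fall in viable count relative to initial inoculum. Three independent experiments, one replicate each.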
# Staphylococcus aureus [4] = test: Antibiofilm activity against methicillin-resistant Staphylococcus aureus LAC established catheter-associated biofilm model at 5 times MIC after 72 hrs relative to control; format: functional
# Pseudomonas aeruginosa [5] = test: Induction of cytoplasmic membrane depolarization in Pseudomonas aeruginosa ATCC 27853 at >= 16 ug/ml by DiSC3(5) probe-based fluorescence assay; format: functional
# Pseudomonas aeruginosa [6] = test: Bactericidal activity against Pseudomonas aeruginosa ATCC 27853 at 8 ug/ml after 24 hrs by time-kill assay; format: functional; method in brief: as §2
# Enterobacter cloacae [7] = test: Antibacterial activity against carbapenem-resistant Enterobacter cloacae clinical isolate expressing beta-lactamase KPC-3, TEM1 after 18 to 20 hrs by broth microdilution method; format: functional
# Method in brief: (§4)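 Broth microdilution in tryptic soy broth: 2-fold dilutions mixed 1:1 with ~1.5 × 10^5 CFU/mL bacterial suspension in TSB, final 0.5–32 μg/mL, 37 °C for 18–20 h. MIC = lowest concentration with no visible growth. At least three independent experiments, one replicate each.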
# Staphylococcus aureus [8] = test: Bactericidal activity against Staphylococcus aureus ATCC 29213 at 32 ug/ml after 60 mins in presence of LTA; format: functional
# Method in brief: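 S. aureus at ~10^6 CFU/mL mixed with S. aureus LTA (final 10, 25, 50 or 100 μg/mL), then compound at final 32 μg/mL. Incubated 37 °C, 200 rpm, 60 min; survivors counted on TSA. Four independent experiments, one replicate each.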
# Pseudomonas aeruginosa [9] = test: Bactericidal activity against Pseudomonas aeruginosa ATCC 27853; format: functional; conditions: read-out: MBC99.9; method in brief: as §3
# Staphylococcus aureus [10] = test: Antibiofilm activity against methicillin-resistant Staphylococcus aureus LAC established catheter-associated biofilm model at 20 times MIC after 72 hrs relative to control; format: functional
# Klebsiella pneumoniae [11] = test: Antibacterial activity against carbapenem-resistant Klebsiella pneumoniae clinical isolate expressing beta-lactamase NDM, OXA-181 after 18 to 20 hrs by broth microdilution method; format: functional; method in brief: as §4
# Staphylococcus aureus [12] = test: Bactericidal activity against Staphylococcus aureus ATCC 29213; format: functional; conditions: read-out: MBC99.9; method in brief: as §3
# Escherichia coli [13] = test: Antibacterial activity against carbapenem-resistant Escherichia coli clinical isolate expressing beta-lactamase NDM after 18 to 20 hrs by broth microdilution method; format: functional; method in brief: as §4
# Escherichia coli [14] = test: Antibacterial activity against Escherichia coli ATCC 25922 in presence of 100% serum measured immediately post compound addition in serum by broth microdilution method; format: functional; method in brief: as §1
# Staphylococcus aureus [15] = test: Induction of cytoplasmic membrane damage in Staphylococcus aureus ATCC 29213 assessed as intracellular potassium ion release at 32 to 64 ug/ml by PBFI probe-based fluorescence assay; format: functional, cell-based
# Method in brief: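 Mid-log cells washed and suspended in 5 mM HEPES pH 7.2 + 5 mM glucose. PBFI K+ probe added at final 2 μM, then compound at final 8–64 μg/mL; fluorescence read at ex 346/em 505 nm. Three independent experiments; change in fluorescence analysed by ANOVA with Tukey HSD.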
# Staphylococcus aureus [16] = test: Bactericidal activity against Staphylococcus aureus ATCC 29213 at 8 ug/ml after 24 hrs by time-kill assay; format: functional; method in brief: as §2
# Staphylococcus aureus [17] = test: Antibacterial activity against methicillin-resistant Staphylococcus aureus LAC; format: functional
# Enterobacter cloacae [18] = test: Antibacterial activity against carbapenem-resistant Enterobacter cloacae clinical isolate expressing beta-lactamase NDM after 18 to 20 hrs by broth microdilution method; format: functional; method in brief: as §4
# Escherichia coli [19] = test: Antibacterial activity against polymyxin-resistant Escherichia coli AR 0494 expressing mcr1 after 18 to 20 hrs by broth microdilution method; format: functional; method in brief: as §4
structure (smiles),measurement,setting,value
CC(C)C[C@H](NC(=O)[C@@H](Cc1ccccc1)NC(=O)[C@H](CCN)NC(=O)[C@H](Cc1ccccc1)NC(=O)[C@H](CCN)NC(=O)[C@@H](N)CC1CCCCC1)C(=O)N[C@@H](CCN)C(=O)N[C@H](CC(C)C)C(=O)N[C@@H](Cc1ccccc1)C(=O)N[C@@H](CO)C(N)=O (H-[Cha][Dab]F[Dab][dF]L[Dab][dL]FS-NH2),MIC,Escherichia coli [1],8 µg/mL
same,Activity,Staphylococcus aureus [2],3.1 deltalog10CFU/ml
same,MBC,Klebsiella pneumoniae [3],4 µg/mL
same,Activity,Staphylococcus aureus [4],3 deltalog10CFU/ml
same,Activity,Pseudomonas aeruginosa [5],Active
same,Activity,Pseudomonas aeruginosa [6],inactive
same,MIC,Enterobacter cloacae [7],0.5 µg/mL
same,Activity,Staphylococcus aureus [8],inactive
same,MBC,Pseudomonas aeruginosa [9],2 to 4 µg/mL
same,Activity,Staphylococcus aureus [10],5 deltalog10CFU/ml
same,MIC,Klebsiella pneumoniae [11],0.5 to 2 µg/mL
same,MBC,Staphylococcus aureus [12],8 µg/mL
same,MIC,Escherichia coli [13],0.5 µg/mL
same,MIC,Escherichia coli [14],4 to 8 µg/mL
same,Activity,Staphylococcus aureus [15],Active
same,Activity,Staphylococcus aureus [16],inactive
same,MIC,Staphylococcus aureus [17],8 µg/mL
same,MIC,Enterobacter cloacae [18],0.5 µg/mL
same,MIC,Escherichia coli [19],0.5 µg/mL
